Results published in ChEMBL document CHEMBL1165977, “Novel analogues of Istaroxime, a potent inhibitor of Na(+),K(+)-ATPase: Synthesis, structure-activity relationship and 3D-quantitative structure-activity relationship of derivatives at position 6 on the androstane scaffold” (Bioorg Med Chem, 2010).

Experiments:
[1] = Inhibition of dog kidney Na+K+-ATPase assessed as hydrolysis of [32P]ATP; design: species or system Canis lupus familiaris
Summary of the method: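 Dog kidney Na+,K+-ATPase, isolated and purified by the Jørgensen method. Enzyme activity was read as % hydrolysis of 32P-ATP with versus without test compound. IC50 was obtained by nonlinear least-squares curve fitting, as the mean of two or three experiments.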

[2] = system: Cavia porcellus; assay: Toxicity in guinea pig assessed as death at 0.16 ml/min, iv up to 90 mins; assay type: organism-based; conditions: in vivo, 1.5 h
Summary of the method: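 Anesthetized guinea pigs with a jugular vein cannula and an intubated trachea for spontaneous respiration. After stabilization, drug was infused iv at 0.16 mL/min until death or for up to 90 min. Vehicle was DMSO diluted in physiological solution to 1% DMSO final. Read-out was +dP/dt_max. ED80 (dose raising +dP/dt_max by 80%) came from the dose–response, and the doses giving maximum inotropy and death were recorded, giving the lethal dose/ED80 ratio.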

[3] = system: Cavia porcellus; assay: Positive inotropic activity in guinea pig atria assessed as increase in […] at 0.16 ml/min, iv; assay type: functional
[4] = system: Cavia porcellus; assay: Positive inotropic activity in iv dosed guinea pig atria assessed as concentration required to increase in […]; assay type: functional
[5] = organism: Cavia porcellus; assay: Positive inotropic activity in electrically driven guinea pig atria assessed as maximal concentration required to increase in […]; assay type: functional

Compound	IC50 [1]	other results
C[C@]12CC/C(=N\OCCN)C[C@@H]1[C@H](O[N+](=O)[O-])C[C@@H]1[C@@H]2CC[C@]2(C)C(=O)CC[C@@H]12	2900 nM	
CNCCCO/N=C1\CC[C@@]2(C)[C@H](C1)[C@@H](COC)C[C@@H]1[C@@H]2CC[C@]2(C)C(=O)CC[C@@H]12	2000 nM	
C=CCO/N=C1\C[C@@H]2[C@H](CC[C@]3(C)C(=O)CC[C@@H]23)[C@@]2(C)CC/C(=N\OCCN)C[C@H]12	43000 nM	
COC(=O)/C=C1\C[C@@H]2[C@H](CC[C@]3(C)C(=O)CC[C@@H]23)[C@@]2(C)CC/C(=N\OCCN)C[C@H]12	64000 nM	
COC[C@@H]1C[C@@H]2[C@H](CC[C@]3(C)C(=O)CC[C@@H]23)[C@@]2(C)CC/C(=N\OCCN)C[C@H]12	3000 nM	
COC[C@H]1C[C@@H]2[C@H](CC[C@]3(C)C(=O)CC[C@@H]23)[C@@]2(C)CC/C(=N\OCCN)C[C@H]12	500 nM	
C[C@]12CC/C(=N\OCCN)C[C@@H]1[C@@]1(CO1)C[C@@H]1[C@@H]2CC[C@]2(C)C(=O)CC[C@@H]12	910 nM	
CO/N=C1\C[C@@H]2[C@H](CC[C@]3(C)C(=O)CC[C@@H]23)[C@@]2(C)CC/C(=N\O[C@@H]3CCNC3)C[C@H]12	18 nM	
C[C@]12CC/C(=N\OCCN)C[C@@H]1[C@]1(CO1)C[C@@H]1[C@@H]2CC[C@]2(C)C(=O)CC[C@@H]12	870 nM	
C[C@]12CC/C(=N\O[C@@H]3CCNC3)C[C@@H]1[C@@H](CO)C[C@@H]1[C@@H]2CC[C@]2(C)C(=O)CC[C@@H]12	26 nM	
CNCCCO/N=C1\CC[C@@]2(C)[C@H](C1)C1(CC1)C[C@@H]1[C@@H]2CC[C@]2(C)C(=O)CC[C@@H]12	1300 nM	
CNCCCO/N=C1\CC[C@@]2(C)[C@H](C1)C(=O)C[C@@H]1[C@@H]2CC[C@]2(C)C(=O)CC[C@@H]12	250 nM	
C=C1C[C@@H]2[C@H](CC[C@]3(C)C(=O)CC[C@@H]23)[C@@]2(C)CC/C(=N\OCCCNC)C[C@H]12	570 nM	
C[C@]12CC/C(=N\OCCN)C[C@@H]1[C@@H](C#N)C[C@@H]1[C@@H]2CC[C@]2(C)C(=O)CC[C@@H]12	1100 nM	
COC(=O)[C@H]1C[C@@H]2[C@H](CC[C@]3(C)C(=O)CC[C@@H]23)[C@@]2(C)CC/C(=N\OCCN)C[C@H]12	410 nM	
C[C@]12CC/C(=N\OCCN)C[C@@H]1[C@@H](C(N)=O)C[C@@H]1[C@@H]2CC[C@]2(C)C(=O)CC[C@@H]12	630 nM	
C#C[C@H]1C[C@@H]2[C@H](CC[C@]3(C)C(=O)CC[C@@H]23)[C@@]2(C)CC/C(=N\OCCCNC)C[C@H]12	1200 nM	
CNCCCO/N=C1\CC[C@@]2(C)[C@H](C1)[C@@H](C(N)=O)C[C@@H]1[C@@H]2CC[C@]2(C)C(=O)CC[C@@H]12	1900 nM	
CNCCCO/N=C1\CC[C@@]2(C)[C@H](C1)[C@@H](C(=O)OC)C[C@@H]1[C@@H]2CC[C@]2(C)C(=O)CC[C@@H]12	4000 nM	
CO[C@@H]1C[C@@H]2[C@H](CC[C@]3(C)C(=O)CC[C@@H]23)[C@@]2(C)CC/C(=N\OCCN)C[C@H]12	1500 nM	
C[C@]12CC/C(=N\OCCN)C[C@@H]1[C@@H](O)C[C@@H]1[C@@H]2CC[C@]2(C)C(=O)CC[C@@H]12	520 nM	
C[C@]12CC/C(=N\OCCN)C[C@@H]1[C@H](O)C[C@@H]1[C@@H]2CC[C@]2(C)C(=O)CC[C@@H]12	2100 nM	
C=C1C[C@@H]2[C@H](CC[C@]3(C)C(=O)CC[C@@H]23)[C@@]2(C)CC/C(=N\OCCN)C[C@H]12	42 nM	
C[C@]12CC/C(=N\OCCN)C[C@@H]1[C@@H](C(=O)O)C[C@@H]1[C@@H]2CC[C@]2(C)C(=O)CC[C@@H]12	16000 nM	

Compound	IC50 [1]	other results
C[C@]12CC/C(=N\OCCN)C[C@@H]1C(=C(F)F)C[C@@H]1[C@@H]2CC[C@]2(C)C(=O)CC[C@@H]12	190 nM	
C/C=C1\C[C@@H]2[C@H](CC[C@]3(C)C(=O)CC[C@@H]23)[C@@]2(C)CC/C(=N\OCCN)C[C@H]12	1100 nM	
C[C@]12CC/C(=N\OCCN)C[C@@H]1C1(CC1)C[C@@H]1[C@@H]2CC[C@]2(C)C(=O)CC[C@@H]12	850 nM	
C[C@H]1C[C@@H]2[C@H](CC[C@]3(C)C(=O)CC[C@@H]23)[C@@]2(C)CC/C(=N\OCCN)C[C@H]12.Cl	300 nM	Activity [2]: Non-toxic; Emax [3]: 203%; ED80 [4]: 3.1 µM/g; Activity [5]: 5.8 µM/g
C=C[C@H]1C[C@@H]2[C@H](CC[C@]3(C)C(=O)CC[C@@H]23)[C@@]2(C)CC/C(=N\OCCN)C[C@H]12	530 nM	
C#C[C@H]1C[C@@H]2[C@H](CC[C@]3(C)C(=O)CC[C@@H]23)[C@@]2(C)CC/C(=N\OCCN)C[C@H]12.Cl	200 nM	Activity [2]: Non-toxic; Emax [3]: 163%; ED80 [4]: 4.6 µM/g; Activity [5]: 9.9 µM/g
C[C@@H]1C[C@@H]2[C@H](CC[C@]3(C)C(=O)CC[C@@H]23)[C@@]2(C)CC/C(=N\OCCN)C[C@H]12	6000 nM	
CO/N=C1\C[C@@H]2[C@H](CC[C@]3(C)C(=O)CC[C@@H]23)[C@@]2(C)CC/C(=N\OCCN)C[C@H]12.Cl	17 nM	Activity [2]: Non-toxic; Emax [3]: 183%; ED80 [4]: 2.4 µM/g; Activity [5]: 5.8 µM/g
CCO/N=C1\C[C@@H]2[C@H](CC[C@]3(C)C(=O)CC[C@@H]23)[C@@]2(C)CC/C(=N\OCCN)C[C@H]12	1700 nM	
C[C@]12CC/C(=N\O[C@@H]3CCNC3)C[C@@H]1[C@@H](O[N+](=O)[O-])C[C@@H]1[C@@H]2CC[C@]2(C)C(=O)CC[C@@H]12	380 nM	
C[C@]12CC/C(=N\OCCN)C[C@@H]1/C(=C/C#N)C[C@@H]1[C@@H]2CC[C@]2(C)C(=O)CC[C@@H]12	1700 nM	
C[C@H]1C[C@@H]2[C@H](CC[C@]3(C)C(=O)CC[C@@H]23)[C@@]2(C)CC/C(=N\O[C@@H]3CCNC3)C[C@H]12	340 nM	
C[C@]12CC/C(=N\OCCN)C[C@@H]1[C@@H](CO)C[C@@H]1[C@@H]2CC[C@]2(C)C(=O)CC[C@@H]12.Cl	180 nM	Activity [2]: Non-toxic; Emax [3]: 166%; ED80 [4]: 1.8 µM/g; Activity [5]: 7.4 µM/g
C[C@]12CC/C(=N\OCCN)C[C@@H]1[C@H](CO)C[C@@H]1[C@@H]2CC[C@]2(C)C(=O)CC[C@@H]12	1600 nM	
C#C[C@H]1C[C@@H]2[C@H](CC[C@]3(C)C(=O)CC[C@@H]23)[C@@]2(C)CC/C(=N\O[C@@H]3CCNC3)C[C@H]12.Cl	110 nM	Activity [2]: Non-toxic; Emax [3]: 147%; ED80 [4]: 3.7 µM/g; Activity [5]: 6 µM/g
CC(=O)N[C@H]1C[C@@H]2[C@H](CC[C@]3(C)C(=O)CC[C@@H]23)[C@@]2(C)CC/C(=N\OCCN)C[C@H]12	45000 nM	
C=C1C[C@@H]2[C@H](CC[C@]3(C)C(=O)CC[C@@H]23)[C@@]2(C)CC/C(=N\O[C@@H]3CCNC3)C[C@H]12	46 nM	
C[C@]12CC/C(=N\OCCN)C[C@@H]1/C(=C/CO)C[C@@H]1[C@@H]2CC[C@]2(C)C(=O)CC[C@@H]12	770 nM	
C[C@]12CC/C(=N\O[C@@H]3CCNC3)C[C@@H]1C(=C(F)F)C[C@@H]1[C@@H]2CC[C@]2(C)C(=O)CC[C@@H]12.Cl	21 nM	Activity [2]: Non-toxic; Emax [3]: 244%; ED80 [4]: 6.7 µM/g; Activity [5]: 18 µM/g
C[C@]12CC/C(=N\O[C@@H]3CCNC3)C[C@@H]1C1(CC1)C[C@@H]1[C@@H]2CC[C@]2(C)C(=O)CC[C@@H]12	220 nM	
CNCCCO/N=C1\CC[C@@]2(C)[C@H](C1)/C(=N/OC)C[C@@H]1[C@@H]2CC[C@]2(C)C(=O)CC[C@@H]12	330 nM	
CCO[C@H]1C[C@@H]2[C@H](CC[C@]3(C)C(=O)CC[C@@H]23)[C@@]2(C)CC/C(=N\OCCN)C[C@H]12	3100 nM	
C[C@]12CC/C(=N\O[C@@H]3CCNC3)C[C@@H]1C(=O)C[C@@H]1[C@@H]2CC[C@]2(C)C(=O)CC[C@@H]12	26 nM	
